Source: ChEMBL document CHEMBL4138104, “Indole carboxylic acid esters of melampomagnolide B are potent anticancer agents against both hematological and solid tumor cells” (Eur J Med Chem, 2017)

Experiments:
Assay type in all cases: functional
HCC 2998 = assay: Growth inhibition of human HCC2998 cells incubated for 48 hrs by sulforhodamine B assay; conditions: HCC 2998, 48 h
Summary of the method: (§1)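 NCI-60 screen. Compounds were dosed at five concentrations spanning 10^-4 to 10^-8 M for 48 h at 37 °C. Cells were TCA-fixed, stained with 0.4% SRB and read at 515 nm against time-zero and vehicle controls. GI50 is the concentration giving a 50% reduction in net protein increase.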

UO-31 = assay: Growth inhibition of human UO31 cells incubated for 48 hrs by sulforhodamine B assay; conditions: UO-31, 48 h
Summary of the method: (§2)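 NCI-60 screen run at NCI. Cells grown in RPMI medium with 5% FBS and 2 mM L-glutamine, plated at 5,000–40,000 cells/well, and preincubated 24 h at 37 °C. Time-zero plates were TCA-fixed. Compounds came from DMSO stocks and were tested at five concentrations from 10^-4 to 10^-8 M for 48 h. Cells were then TCA-fixed, stained with 0.4% SRB, and OD read at 515 nm. GI50 is the concentration giving a 50% reduction in net protein increase versus control.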

SK-OV-3 = assay: Growth inhibition of human SKOV3 cells incubated for 48 hrs by sulforhodamine B assay; conditions: SK-OV-3, 48 h; summary of the method: as §1
SK-MEL-28 = assay: Growth inhibition of human SK-MEL-28 cells incubated for 48 hrs by sulforhodamine B assay; conditions: SK-MEL-28, 48 h; summary of the method: as §1
A498 = assay: Growth inhibition of human A498 cells incubated for 48 hrs by sulforhodamine B assay; conditions: A498, 48 h; summary of the method: as §1
HCT-116 = assay: Growth inhibition of human HCT116 cells incubated for 48 hrs by sulforhodamine B assay; conditions: HCT-116, 48 h; summary of the method: as §1
UACC-62 = assay: Growth inhibition of human UACC62 cells incubated for 48 hrs by sulforhodamine B assay; conditions: UACC-62, 48 h; summary of the method: as §2
NCI-H322M = assay: Growth inhibition of human NCI-H322M cells incubated for 48 hrs by sulforhodamine B assay; summary of the method: as §1
SW-620 = assay: Growth inhibition of human SW620 cells incubated for 48 hrs by sulforhodamine B assay; conditions: SW-620, 48 h; summary of the method: as §2
A549 = assay: Growth inhibition of human A549/ATCC cells incubated for 48 hrs by sulforhodamine B assay; conditions: A549, 48 h; summary of the method: as §1
CCRF-CEM = assay: Growth inhibition of human CCRF-CEM cells incubated for 48 hrs by sulforhodamine B assay; summary of the method: as §1
NCI/ADR-RES = assay: Growth inhibition of human NCI/ADR-RES cells incubated for 48 hrs by sulforhodamine B assay; summary of the method: as §1
NCI-H522 = assay: Growth inhibition of human NCI-H522 cells incubated for 48 hrs by sulforhodamine B assay; conditions: NCI-H522, 48 h; summary of the method: as §1
MCF7 = assay: Growth inhibition of human MCF7 cells incubated for 48 hrs by sulforhodamine B assay; conditions: MCF7, 48 h; summary of the method: as §1
U-251 = assay: Growth inhibition of human U251 cells incubated for 48 hrs by sulforhodamine B assay; conditions: U-251, 48 h; summary of the method: as §2
OVCAR-8 = assay: Growth inhibition of human OVCAR8 cells incubated for 48 hrs by sulforhodamine B assay; conditions: OVCAR-8, 48 h; summary of the method: as §1
SF-539 = assay: Growth inhibition of human SF539 cells incubated for 48 hrs by sulforhodamine B assay; conditions: SF-539, 48 h; summary of the method: as §1
HT-29 = assay: Growth inhibition of human HT-29 cells incubated for 48 hrs by sulforhodamine B assay; conditions: HT-29, 48 h; summary of the method: as §1
SNB-19 = assay: Growth inhibition of human SNB19 cells incubated for 48 hrs by sulforhodamine B assay; conditions: SNB-19, 48 h; summary of the method: as §2
RXF 393 = assay: Growth inhibition of human RXF393 cells incubated for 48 hrs by sulforhodamine B assay; conditions: RXF 393, 48 h; summary of the method: as §1
SN12C = assay: Growth inhibition of human SN12C cells incubated for 48 hrs by sulforhodamine B assay; summary of the method: as §1
LOX IMVI = assay: Growth inhibition of human LOXIMVI cells incubated for 48 hrs by sulforhodamine B assay; summary of the method: as §1
OVCAR-5 = assay: Growth inhibition of human OVCAR5 cells incubated for 48 hrs by sulforhodamine B assay; conditions: OVCAR-5, 48 h; summary of the method: as §1
Malme-3M = assay: Growth inhibition of human MALME-3M cells incubated for 48 hrs by sulforhodamine B assay; summary of the method: as §1
[1] = Cytotoxicity against human M9-ENL1 cells assessed as reduction in cell viability by trypan blue staining-based assay
Summary of the method: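 M9-ENL1 AML cells (MLL-ENL-transduced human blood cells) plated at 10^6 cells/mL in alpha-MEM with 5% human plasma, 20% FBS, SCF, IL-3, IL-7 and FLT3. Drug diluted from DMSO stock into PBS, final DMSO ≤0.5%. After 24 h exposure, dead cells assessed by trypan blue and by flow cytometry (Annexin V/PI or Annexin V/7-AAD). Viability normalized to vehicle; EC50 from dose-response curves; triplicate.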

HL-60(TB) = assay: Growth inhibition of human HL-60(TB) cells incubated for 48 hrs by sulforhodamine B assay; conditions: HL-60, 48 h
Summary of the method: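 Performed at NCI's 60-line screen. Cells grown in RPMI with 5% FBS and 2 mM L-glutamine, plated 5,000–40,000 cells/well and incubated 24 h at 37 °C before compound addition. DMSO stocks were diluted in medium with gentamicin, and five concentrations spanning 10^-4 to 10^-8 M were tested. Exposure was 48 h. Cells were fixed with TCA, stained with SRB, and read at 515 nm. GI50 taken from log dose-response curves as 50% reduction in net protein increase versus control.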

KM12 = assay: Growth inhibition of human KM12 cells incubated for 48 hrs by sulforhodamine B assay; conditions: KM12, 48 h; summary of the method: as §1
NCI-H226 = assay: Growth inhibition of human NCI-H226 cells incubated for 48 hrs by sulforhodamine B assay; conditions: NCI-H226, 48 h; summary of the method: as §1
SF-295 = assay: Growth inhibition of human SF295 cells incubated for 48 hrs by sulforhodamine B assay; conditions: SF-295, 48 h; summary of the method: as §1
SF-268 = assay: Growth inhibition of human SF268 cells incubated for 48 hrs by sulforhodamine B assay; conditions: SF-268, 48 h; summary of the method: as §1
HCT-15 = assay: Growth inhibition of human HCT15 cells incubated for 48 hrs by sulforhodamine B assay; conditions: HCT-15, 48 h; summary of the method: as §1
NCI-H460 = assay: Growth inhibition of human NCI-H460 cells incubated for 48 hrs by sulforhodamine B assay; conditions: NCI-H460, 48 h; summary of the method: as §1
NCI-H23 = assay: Growth inhibition of human NCI-H23 cells incubated for 48 hrs by sulforhodamine B assay; conditions: NCI-H23, 48 h; summary of the method: as §1
HOP-92 = assay: Growth inhibition of human HOP92 cells incubated for 48 hrs by sulforhodamine B assay; conditions: HOP-92, 48 h; summary of the method: as §1
RPMI-8226 = assay: Growth inhibition of human RPMI8226 cells incubated for 48 hrs by sulforhodamine B assay; conditions: RPMI-8226, 48 h; summary of the method: as §1
UACC-257 = assay: Growth inhibition of human UACC257 cells incubated for 48 hrs by sulforhodamine B assay; conditions: UACC-257, 48 h; summary of the method: as §2
MOLT-4 = assay: Growth inhibition of human MOLT4 cells incubated for 48 hrs by sulforhodamine B assay; conditions: MOLT-4, 48 h; summary of the method: as §1

## C=C1C(=O)O[C@@H]2[C@H]3O[C@]3(C)CC/C=C(/COC(=O)c3c[nH]c4ccccc34)CC[C@@H]12
HCC 2998
  GI50: 0.32 µM
UO-31
  GI50: 0.16 µM
SK-OV-3
  GI50: 2.24 µM
SK-MEL-28
  GI50: 0.36 µM
A498
  GI50: 0.26 µM
HCT-116
  GI50: 0.19 µM
UACC-62
  GI50: 0.18 µM
NCI-H322M
  GI50: 1.85 µM
SW-620
  GI50: 0.23 µM
A549
  GI50: 1.5 µM
CCRF-CEM
  GI50: 0.05 µM
NCI/ADR-RES
  GI50: 0.39 µM
NCI-H522
  GI50: 0.19 µM
MCF7
  GI50: 0.26 µM
U-251
  GI50: 0.61 µM
OVCAR-8
  GI50: 0.28 µM
SF-539
  GI50: 0.26 µM
HT-29
  GI50: 0.24 µM
SNB-19
  GI50: 1.3 µM
RXF 393
  GI50: 0.19 µM
SN12C
  GI50: 0.23 µM
LOX IMVI
  GI50: 0.04 µM
OVCAR-5
  GI50: 0.4 µM
Malme-3M
  GI50: 0.32 µM
[1]
  EC50: 1.9 µM
HL-60(TB)
  GI50: 0.27 µM
KM12
  GI50: 0.47 µM
NCI-H226
  GI50: 0.44 µM
SF-295
  GI50: 1.94 µM
SF-268
  GI50: 0.29 µM
HCT-15
  GI50: 0.25 µM
NCI-H460
  GI50: 1.1 µM
NCI-H23
  GI50: 1.63 µM
HOP-92
  GI50: 0.16 µM
RPMI-8226
  GI50: 0.04 µM
UACC-257
  GI50: 0.36 µM
MOLT-4
  GI50: 0.28 µM

## C=C1C(=O)O[C@@H]2[C@H]3O[C@]3(C)CC/C=C(/COC(=O)c3cn(C)c4ccccc34)CC[C@@H]12
HCC 2998
  GI50: 1.81 µM
UO-31
  GI50: 0.77 µM
SK-OV-3
  GI50: 4.33 µM
SK-MEL-28
  GI50: 1.55 µM
A498
  GI50: 1.59 µM
HCT-116
  GI50: 1.02 µM
UACC-62
  GI50: 1.26 µM
NCI-H322M
  GI50: 3.01 µM
SW-620
  GI50: 0.3 µM
A549
  GI50: 1.82 µM
CCRF-CEM
  GI50: 0.21 µM
NCI/ADR-RES
  GI50: 2.15 µM
NCI-H522
  GI50: 0.39 µM
MCF7
  GI50: 0.4 µM
U-251
  GI50: 1.42 µM
OVCAR-8
  GI50: 0.8 µM
SF-539
  GI50: 0.74 µM
HT-29
  GI50: 0.52 µM
SNB-19
  GI50: 1.59 µM
RXF 393
  GI50: 0.58 µM
SN12C
  GI50: 0.71 µM
LOX IMVI
  GI50: 0.22 µM
OVCAR-5
  GI50: 1.56 µM
Malme-3M
  GI50: 1.62 µM
[1]
  EC50: 7.2 µM
HL-60(TB)
  GI50: 1.54 µM
KM12
  GI50: 1.83 µM
NCI-H226
  GI50: 1.48 µM
SF-295
  GI50: 2.41 µM
SF-268
  GI50: 1.3 µM
HCT-15
  GI50: 0.53 µM
NCI-H460
  GI50: 1.73 µM
NCI-H23
  GI50: 1.93 µM
HOP-92
  GI50: 0.36 µM
RPMI-8226
  GI50: 0.21 µM
UACC-257
  GI50: 1.32 µM
MOLT-4
  GI50: 0.57 µM

## C=C1C(=O)O[C@@H]2C3O[C@]3(C)CC/C=C(\C)CC[C@@H]12 (stereo partly specified)
HCC 2998
  GI50: 24.1 µM
UO-31
  GI50: 41.9 µM
SK-OV-3
  GI50: 54.7 µM
SK-MEL-28
  GI50: 21 µM
A498
  GI50: 7.04 µM
HCT-116
  GI50: 10.8 µM
UACC-62
  GI50: 16.8 µM
NCI-H322M
  GI50: 21.7 µM
SW-620
  GI50: 14.5 µM
A549
  GI50: 91.8 µM
CCRF-CEM
  GI50: 9.16 µM
NCI/ADR-RES
  GI50: 15 µM
NCI-H522
  GI50: 5.47 µM
MCF7
  GI50: 16.4 µM
U-251
  GI50: 41.5 µM
OVCAR-8
  GI50: 17.1 µM
SF-539
  GI50: 18.9 µM
HT-29
  GI50: 23.5 µM
SNB-19
  GI50: 70.9 µM
RXF 393
  GI50: 12.2 µM
SN12C
  GI50: 22.8 µM
LOX IMVI
  GI50: 8.24 µM
OVCAR-5
  GI50: 34.1 µM
Malme-3M
  GI50: 13.8 µM
[1]
  EC50: 5.5 µM
HL-60(TB)
  GI50: 5.71 µM
KM12
  GI50: 16.2 µM
NCI-H226
  GI50: 20.5 µM
SF-295
  GI50: 28.9 µM
SF-268
  GI50: 25.1 µM
HCT-15
  GI50: 10.2 µM
NCI-H460
  GI50: 18.8 µM
NCI-H23
  GI50: 20.2 µM
HOP-92
  GI50: 13.5 µM
RPMI-8226
  GI50: 8.2 µM
UACC-257
  GI50: 14.4 µM
MOLT-4
  GI50: 14.3 µM
